Reference: ChEMBL document CHEMBL1143739, “SAR study of bicyclo[4.1.0]heptanes as melanin-concentrating hormone receptor R1 antagonists: taming hERG” (Bioorg Med Chem, 2007)
Calls of active or inactive are those of the source. The rule behind the calls is not given here.

Tests used:
[1] = biological target: Melanin-concentrating hormone receptor 1 (Homo sapiens, UniProt Q99705); assay: Displacement of [125I]MCH from MCHR1 expressed in CHO cells; type: cell-based
Outline: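 Human MCH R1, CHO cell membranes (0.1 mg/mL) on SPA beads (1 mg/mL). Buffer: 25 mM HEPES, 10 mM MgCl2, 5 mM MnCl2, 0.1% BSA, pH 7.4. Incubation 2–4 h at room temperature, scintillation count. Ki by non-linear regression; mean ± range of two determinations, each in quadruplicate.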

[2] = biological target: Melanin-concentrating hormone receptor 1 (Mus musculus) (UniProt Q8JZL2); assay: Ex vivo displacement of [125I]S36057 binding from mouse brain MCHR1 at 30 mg/kg, po after 24 hrs; type: functional, organism-based; parameters: dose 30 mg/kg
hERG (KCNH2) [3] = biological target: T1, hERG (KCNH2) (Homo sapiens, UniProt Q12809); assay: (§1) Inhibition of hERG expressed in CHO cells at 5 ug/mL by rubidium efflux assay; type: toxicity, cell-based; conditions: CHO cells that express hERG
Outline: (§2)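 hERG-CHO cells plated 24 h, then loaded 3 h in HEPES-buffered saline with 5.4 mM RbCl. Compound added and equilibrated 30 min at 37 °C. Cells washed three times in Rb-free saline (5.4 mM KCl), then depolarized 5 min with 45.4 mM KCl.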

[4] = biological target: Melanin-concentrating hormone receptor 1 (Mus musculus) (UniProt Q8JZL2); assay: Ex vivo displacement of [125I]S36057 binding from mouse brain MCHR1 at 30 mg/kg, po after 6 hrs; type: functional, organism-based; parameters: dose 30 mg/kg
hERG (KCNH2) [5] = biological target: T1, hERG (KCNH2); assay: Inhibition of hERG expressed in CHO cells at […] by rubidium efflux assay; type: toxicity, cell-based; conditions: CHO cells that express hERG
[6] = biological target: Voltage-gated inwardly rectifying potassium channel KCNH2 (Homo sapiens, UniProt Q12809); assay: as §1; type: toxicity, cell-based; conditions: cho; outline: as §2
Chain of Voltage-gated inwardly rectifying potassium channel KCNH2 (Q12809 whole entry): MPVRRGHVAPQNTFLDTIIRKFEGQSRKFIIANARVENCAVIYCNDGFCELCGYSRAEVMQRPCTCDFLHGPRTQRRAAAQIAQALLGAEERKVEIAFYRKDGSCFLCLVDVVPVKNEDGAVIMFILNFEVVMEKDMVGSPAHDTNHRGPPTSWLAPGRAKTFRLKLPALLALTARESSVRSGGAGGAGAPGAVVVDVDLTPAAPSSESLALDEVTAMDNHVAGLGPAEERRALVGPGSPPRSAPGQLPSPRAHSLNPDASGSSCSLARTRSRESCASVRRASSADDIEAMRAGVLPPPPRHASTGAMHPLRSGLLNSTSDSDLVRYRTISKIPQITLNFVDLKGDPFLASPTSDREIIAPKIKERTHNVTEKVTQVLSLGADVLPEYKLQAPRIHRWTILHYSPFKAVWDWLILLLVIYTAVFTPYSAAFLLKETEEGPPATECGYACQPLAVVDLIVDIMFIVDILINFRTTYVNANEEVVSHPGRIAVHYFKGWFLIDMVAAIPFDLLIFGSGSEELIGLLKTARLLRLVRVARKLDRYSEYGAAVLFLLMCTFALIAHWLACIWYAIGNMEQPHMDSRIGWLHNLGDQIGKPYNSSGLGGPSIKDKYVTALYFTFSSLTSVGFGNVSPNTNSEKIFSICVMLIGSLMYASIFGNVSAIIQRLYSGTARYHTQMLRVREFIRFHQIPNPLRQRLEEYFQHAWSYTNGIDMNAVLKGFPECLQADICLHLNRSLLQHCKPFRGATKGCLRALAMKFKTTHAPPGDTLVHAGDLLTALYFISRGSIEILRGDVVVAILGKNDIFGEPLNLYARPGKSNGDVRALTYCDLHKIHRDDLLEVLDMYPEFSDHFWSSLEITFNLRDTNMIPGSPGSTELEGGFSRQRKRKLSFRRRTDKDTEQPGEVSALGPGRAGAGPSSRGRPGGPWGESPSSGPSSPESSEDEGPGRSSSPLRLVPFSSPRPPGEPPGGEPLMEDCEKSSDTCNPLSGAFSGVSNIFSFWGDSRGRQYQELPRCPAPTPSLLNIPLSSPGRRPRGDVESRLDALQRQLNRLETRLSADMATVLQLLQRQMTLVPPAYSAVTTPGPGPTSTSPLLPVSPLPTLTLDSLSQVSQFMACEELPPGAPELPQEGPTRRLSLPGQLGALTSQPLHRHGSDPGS

T1 sequence (Q12809 whole entry): as above
Chain of Melanin-concentrating hormone receptor 1 (Q99705 whole entry): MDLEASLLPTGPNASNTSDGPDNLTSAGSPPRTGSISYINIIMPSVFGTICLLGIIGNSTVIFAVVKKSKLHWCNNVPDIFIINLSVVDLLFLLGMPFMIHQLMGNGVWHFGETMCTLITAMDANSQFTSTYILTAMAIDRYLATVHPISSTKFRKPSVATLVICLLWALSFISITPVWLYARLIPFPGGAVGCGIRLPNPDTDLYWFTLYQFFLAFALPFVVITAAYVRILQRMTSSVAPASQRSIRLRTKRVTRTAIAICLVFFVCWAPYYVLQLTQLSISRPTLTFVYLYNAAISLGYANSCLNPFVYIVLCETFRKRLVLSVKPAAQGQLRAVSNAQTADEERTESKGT
Chain of Melanin-concentrating hormone receptor 1 (Mus musculus) (Q8JZL2 whole entry): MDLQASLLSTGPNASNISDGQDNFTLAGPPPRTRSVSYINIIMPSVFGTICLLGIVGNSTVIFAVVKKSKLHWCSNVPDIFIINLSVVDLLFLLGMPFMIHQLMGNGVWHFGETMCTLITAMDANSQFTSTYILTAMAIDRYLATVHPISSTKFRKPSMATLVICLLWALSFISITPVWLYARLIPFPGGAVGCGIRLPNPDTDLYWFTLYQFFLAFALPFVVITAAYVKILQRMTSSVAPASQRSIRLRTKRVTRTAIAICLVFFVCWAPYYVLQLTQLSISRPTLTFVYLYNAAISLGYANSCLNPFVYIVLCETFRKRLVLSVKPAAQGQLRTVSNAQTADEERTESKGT

SMILES: CC(=O)c1ccc(C2=CCC(N(CCN3CCCC3)C(=O)Nc3ccc(F)c(Cl)c3)CC2)s1 (centres undefined)
- Ki [1]: 31 nM
- Activity [2]: 3%
- inhibition at 5 ug/mL (hERG (KCNH2) [3]): 43%
- Activity [4]: 59%

SMILES: N#Cc1ccc(C2=CCC(N(CCN3CCCC3)C(=O)Nc3ccc(F)c(Cl)c3)CC2)s1 (centres undefined)
- Ki [1]: 4.2 nM
- Activity [2]: 97%
- inhibition at 5 ug/mL (hERG (KCNH2) [3]): 74%
- Activity [4]: 84%

SMILES: CC(C)N(CCN(C(=O)Nc1cc(Cl)nc(Cl)c1)[C@@H]1CC[C@]2(c3cccc(C#N)c3)CC2C1)[C@@H](C)CO (some centres undefined)
- Ki [1]: 1.6 nM
- Activity [2]: 81%
- inhibition at 5 ug/mL (hERG (KCNH2) [3]): 60%
- Activity [4]: 99%

SMILES: NCc1ccc(C2=CCC(N(CCN3CCCC3)C(=O)Nc3ccc(F)c(Cl)c3)CC2)s1 (centres undefined)
- Ki [1]: 8.2 nM
- Activity [2]: 57%
- inhibition at 5 ug/mL (hERG (KCNH2) [3]): 26%
- Activity [4]: 77%

SMILES: N#Cc1cccc([C@]23CC[C@@H](N(CCNCCF)C(=O)Nc4cc(Cl)nc(Cl)c4)CC2C3)c1 (some centres undefined)
- Ki [1]: 4.4 nM
- Activity [2]: 32%
- inhibition at 5 ug/mL (hERG (KCNH2) [3]): 84%
- Activity [4]: 89%

SMILES: CC(C)N(CCN(C(=O)Nc1cc(Cl)nc(Cl)c1)[C@@H]1CC[C@]2(c3cccc(C#N)c3)CC2C1)C(C)C (stereo in doubt; 13)
- Activity [2]: 58%
- Activity [4]: 99%

SMILES: N#Cc1cccc([C@]23CC[C@@H](N(CCN4CCC[C@H]4CO)C(=O)Nc4ccc(F)c(Cl)c4)CC2C3)c1 (some centres undefined)
- Activity [2]: inactive
- inhibition at 5 ug/mL (hERG (KCNH2) [3]): 75%
- Activity [4]: 78%

SMILES: CC(C)N(CCN(C(=O)Nc1ccc(F)c(Cl)c1)[C@@H]1CC[C@]2(c3cccc(C#N)c3)CC2C1)[C@@H](C)CO (some centres undefined)
- Ki [1]: 5.2 nM
- Activity [2]: 35%
- inhibition at 5 ug/mL (hERG (KCNH2) [3]): 82%
- Activity [4]: 75%

SMILES: CC1CC[C@@H](CO)N1CCN(C(=O)Nc1cc(Cl)nc(Cl)c1)[C@@H]1CC[C@]2(c3cccc(C#N)c3)CC2C1 (some centres undefined)
- Ki [1]: 1.2 nM
- Activity [2]: 41%
- inhibition at 5 ug/mL (hERG (KCNH2) [3]): 60%
- Activity [4]: 82%

SMILES: CN(C)Cc1cccc([C@]23CC[C@@H](N(CC4CCN(S(C)(=O)=O)CC4)C(=O)Nc4cc(Cl)nc(Cl)c4)CC2C3)c1 (some centres undefined)
- Ki [1]: 3.3 nM
- inhibition at […] (hERG (KCNH2) [5]): 8%
- inhibition at 5 ug/mL (hERG (KCNH2) [3]): 7%
- Activity [4]: 0%

SMILES: CS(=O)(=O)N1CCC(CN(C(=O)Nc2cc(Cl)nc(Cl)c2)[C@@H]2CC[C@]3(c4cccc(CN)c4)CC3C2)CC1 (some centres undefined)
- Ki [1]: 2.4 nM
- inhibition at […] (hERG (KCNH2) [5]): -1%
- inhibition at 5 ug/mL (hERG (KCNH2) [3]): 3%
- Activity [4]: 0%

SMILES: CC(C)N(CCO)CCN(C(=O)Nc1cc(Cl)nc(Cl)c1)[C@@H]1CC[C@]2(c3cccc(C#N)c3)CC2C1 (some centres undefined)
- Ki [1]: 1.6 nM
- Activity [2]: inactive
- Activity [6]: Not Active
- Activity [4]: 99%

SMILES: CO/N=C/c1cccc([C@]23CC[C@@H](N(CCN(C(C)C)C(C)C)C(=O)Nc4ccc(F)c(Cl)c4)CC2C3)c1 (some centres undefined)
- Ki [1]: 4.1 nM
- Activity [2]: inactive
- inhibition at 5 ug/mL (hERG (KCNH2) [3]): 76%
- Activity [4]: 62%

SMILES: CC(C)N(CCN(C(=O)Nc1ccc(F)c(Cl)c1)[C@@H]1CC[C@]2(c3cccc(C#N)c3)CC2C1)[C@H](C)CO (some centres undefined)
- Ki [1]: 9.4 nM
- Activity [2]: 25%
- Activity [6]: Not Active
- Activity [4]: 73%

SMILES: CC(C)N(CCF)CCN(C(=O)Nc1ccc(F)c(Cl)c1)[C@@H]1CC[C@]2(c3cccc(C#N)c3)CC2C1 (some centres undefined)
- Ki [1]: 12 nM
- Activity [2]: 66%
- inhibition at 5 ug/mL (hERG (KCNH2) [3]): 50%
- Activity [4]: 81%

SMILES: CN(C)Cc1cccc([C@]23CC[C@@H](N(CC4CCN(S(C)(=O)=O)CC4)C(=O)Nc4ccc(F)c(Cl)c4)CC2C3)c1 (some centres undefined)
- Ki [1]: 15 nM
- inhibition at […] (hERG (KCNH2) [5]): 7%
- inhibition at 5 ug/mL (hERG (KCNH2) [3]): 8%
- Activity [4]: 26%

SMILES: CS(=O)(=O)N1CCC(CN(C(=O)Nc2ccc(F)c(Cl)c2)[C@@H]2CC[C@]3(c4cccc(CN)c4)CC3C2)CC1 (some centres undefined)
- Ki [1]: 9.9 nM
- inhibition at […] (hERG (KCNH2) [5]): 8%
- inhibition at 5 ug/mL (hERG (KCNH2) [3]): 14%
- Activity [4]: 0%

SMILES: CC1CC[C@@H](CO)N1CCN(C(=O)Nc1ccc(F)c(Cl)c1)[C@@H]1CC[C@]2(c3cccc(C#N)c3)CC2C1 (some centres undefined)
- Ki [1]: 11 nM
- Activity [2]: 2%
- inhibition at 5 ug/mL (hERG (KCNH2) [3]): 78%
- Activity [4]: 31%

SMILES: CC(C)NCCN(C(=O)Nc1cc(Cl)nc(Cl)c1)[C@@H]1CC[C@]2(c3cccc(C#N)c3)CC2C1 (some centres undefined)
- Ki [1]: 1.9 nM
- Activity [2]: 70%
- Activity [6]: Not Active
- Activity [4]: 93%

SMILES: CC(C)N(CCO)CCN(C(=O)Nc1ccc(F)c(Cl)c1)[C@@H]1CC[C@]2(c3cccc(C#N)c3)CC2C1 (some centres undefined)
- Ki [1]: 8.7 nM
- Activity [2]: 38%
- inhibition at 5 ug/mL (hERG (KCNH2) [3]): 88%
- Activity [4]: 73%

SMILES: CC(C)N(CCF)CCN(C(=O)Nc1cc(Cl)nc(Cl)c1)[C@@H]1CC[C@]2(c3cccc(C#N)c3)CC2C1 (some centres undefined)
- Ki [1]: 10 nM
- Activity [2]: 97%
- inhibition at 5 ug/mL (hERG (KCNH2) [3]): 50%
- Activity [4]: 99%

SMILES: O=C(Nc1ccc(F)c(Cl)c1)N(CCN1CCCC1)C1CC=C(c2cccnc2)CC1 (centres undefined)
- Ki [1]: 30 nM
- Activity [4]: 16%

SMILES: CS(=O)(=O)N1CCC(CN(C(=O)Nc2ccc(F)c(F)c2)[C@@H]2CC[C@]3(c4cccc(C#N)c4)CC3C2)CC1 (some centres undefined)
- Ki [1]: 5.4 nM
- inhibition at […] (hERG (KCNH2) [5]): 15%
- inhibition at 5 ug/mL (hERG (KCNH2) [3]): 34%

SMILES: CC(=O)NCc1cccc([C@]23CC[C@@H](N(CCN(C(C)C)C(C)C)C(=O)Nc4ccc(F)c(Cl)c4)CC2C3)c1 (some centres undefined)
- Ki [1]: 31 nM
- inhibition at […] (hERG (KCNH2) [5]): 62%
- inhibition at 5 ug/mL (hERG (KCNH2) [3]): 78%

SMILES: CC(C)N(CCN(C(=O)Nc1ccc(F)c(Cl)c1)[C@@H]1CC[C@]2(c3cccc(CNS(C)(=O)=O)c3)CC2C1)C(C)C (some centres undefined)
- Ki [1]: 18 nM
- inhibition at […] (hERG (KCNH2) [5]): 17%
- inhibition at 5 ug/mL (hERG (KCNH2) [3]): 46%

SMILES: N#Cc1cccc([C@]23CC[C@@H](N(CCN4CC[C@@H](O)C4)C(=O)Nc4ccc(F)c(Cl)c4)CC2C3)c1 (some centres undefined)
- Activity [2]: inactive
- inhibition at 5 ug/mL (hERG (KCNH2) [3]): 80%
- Activity [4]: 49%

SMILES: CC(C)N(CCN(C(=O)Nc1ccc(F)c(Cl)c1)[C@@H]1CC[C@]2(c3cccc(CO)c3)CC2C1)C(C)C (some centres undefined)
- Ki [1]: 48 nM
- inhibition at […] (hERG (KCNH2) [5]): 43%
- inhibition at 5 ug/mL (hERG (KCNH2) [3]): 67%

SMILES: CNC(=O)N1CCC(CN(C(=O)Nc2ccc(F)c(C(F)(F)F)c2)[C@@H]2CC[C@]3(c4cccc(C#N)c4)CC3C2)CC1 (some centres undefined)
- Ki [1]: 181 nM
- inhibition at […] (hERG (KCNH2) [5]): 14%
- inhibition at 5 ug/mL (hERG (KCNH2) [3]): 18%

SMILES: CCN(CC)Cc1cccc([C@]23CC[C@@H](N(CCN(C(C)C)C(C)C)C(=O)Nc4ccc(F)c(Cl)c4)CC2C3)c1 (some centres undefined)
- Ki [1]: 46 nM
- inhibition at […] (hERG (KCNH2) [5]): 15%
- inhibition at 5 ug/mL (hERG (KCNH2) [3]): 30%

SMILES: CS(=O)(=O)N1CCC(CN(C(=O)Nc2ccc(F)c(C(F)(F)F)c2)[C@@H]2CC[C@]3(c4cccc(C#N)c4)CC3C2)CC1 (some centres undefined)
- Ki [1]: 26 nM
- inhibition at […] (hERG (KCNH2) [5]): -1%
- inhibition at 5 ug/mL (hERG (KCNH2) [3]): -1%

SMILES: CS(=O)(=O)N1CCC(CN(C(=O)Nc2cc(Cl)nc(Cl)c2)[C@@H]2CC[C@]3(c4cccc(CN5CC[C@H](O)C5)c4)CC3C2)CC1 (some centres undefined)
- Ki [1]: 8.9 nM
- inhibition at […] (hERG (KCNH2) [5]): -7%
- inhibition at 5 ug/mL (hERG (KCNH2) [3]): 0%
- Activity [4]: 1%

SMILES: CC(C)N(CCN(C(=O)Nc1ccc(F)c(Cl)c1)[C@@H]1CC[C@]2(c3cccc(C(N)=O)c3)CC2C1)C(C)C (some centres undefined)
- Ki [1]: 142 nM
- inhibition at […] (hERG (KCNH2) [5]): 21%
- inhibition at 5 ug/mL (hERG (KCNH2) [3]): 44%

SMILES: NCc1ncc(C2=CCC(N(CCN3CCCC3)C(=O)Nc3ccc(F)c(Cl)c3)CC2)s1 (centres undefined)
- Ki [1]: 13 nM
- Activity [2]: 75%
- inhibition at 5 ug/mL (hERG (KCNH2) [3]): 10%
- Activity [4]: 88%

SMILES: CCS(=O)(=O)N1CCC(CN(C(=O)Nc2ccc(F)c(F)c2)[C@@H]2CC[C@]3(c4cccc(C#N)c4)CC3C2)CC1 (some centres undefined)
- Ki [1]: 21 nM
- inhibition at […] (hERG (KCNH2) [5]): 25%
- inhibition at 5 ug/mL (hERG (KCNH2) [3]): 59%

SMILES: CC(C)N(CCN(C(=O)Nc1ccc(F)c(Cl)c1)[C@@H]1CC[C@]2(c3cccc(C#N)c3)CC2C1)C(C)C (some centres undefined)
- Ki [1]: 5 nM
- inhibition at […] (hERG (KCNH2) [5]): 44%
- Activity [2]: inactive
- inhibition at 5 ug/mL (hERG (KCNH2) [3]): 78%
- Activity [4]: 83%

SMILES: NCc1cnc(C2=CCC(N(CCN3CCCC3)C(=O)Nc3ccc(F)c(Cl)c3)CC2)s1 (centres undefined)
- Ki [1]: 17 nM
- inhibition at 5 ug/mL (hERG (KCNH2) [3]): 14%
- Activity [4]: 37%
